In general, inhibition refers to the share of the control response that was lost under treatment.

What all share (assay type): cell-based
The target in data set [1] is T1, Kir3.1/Kir3.4 (Homo sapiens) (UniProt P48549+P48544). Description: Inhibition of GTPgammaS-induced activation of GIRK1/4 (unknown origin) expressed in HEK293 cells assessed as decrease in channel current at 1 uM after 2 mins at -40 mV holding potential by automated patch-clamp electrophysiology assay. A digest of the protocol:
(§1)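 Whole-cell automated planar patch clamp on HEK-293 cells stably expressing GIRK1/4 (Kir3.1/3.4). Internal solution carries 0.9 mM GTPγS to activate channels; bath switched from 4 mM K+ to high-K+ (25 mM KCl) external, pH 7.4. Step to 60 mV, ramp to −140 mV, 100 ms at −140 mV, ~0.1 Hz; inward current read at −140 mV. After 3 min control, 1 then 10 μM for ~2 min each; K+-free solution baseline; two to three cells.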
Background: In patch-clamp work, channel activity is measured electrically.

Data set [2] concerns the target T1, Kir3.1/Kir3.4 (Homo sapiens). Description: Inhibition of GTPgammaS-induced activation of GIRK1/4 (unknown origin) expressed in HEK293 cells assessed as decrease in channel current at 10 uM after 2 mins at -40 mV holding potential by automated patch-clamp electrophysiology assay. A digest of the protocol:
as §1

Data set [3] addresses T2, hERG (KCNH2) (Homo sapiens, UniProt Q12809). Description: Inhibition of human ERG expressed in HEK293 cells assessed as decrease in channel current at 3 uM after 3 mins at -80 mV holding potential by automated patch-clamp electrophysiology assay. The following applies: HEK293 cells that express hERG. A digest of the protocol:
(§2)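 HEK-293 cells stably transfected with hERG (Kv11.1), whole-cell automated planar patch clamp. External solution 4 mM KCl, pH 7.4; internal KCl/KF/EGTA, pH 7.2. Protocol: 100 ms −40 mV reference step, 3 s at 20 mV, then 1 s at −40 mV for the outward tail current. After control, 3, 10, 30 μM cumulative, ~3 min each; amitriptyline 10 μM reference, then wash-out; two or three cells; DMSO ≤0.3% final.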

For data set [4], the target named is T2, hERG (KCNH2). Description: Inhibition of human ERG expressed in HEK293 cells assessed as decrease in channel current at 10 uM after 3 mins at -80 mV holding potential by automated patch-clamp electrophysiology assay. The following applies: HEK293 cells that express hERG. A digest of the protocol: as §2
The target of data set [5] is T2, hERG (KCNH2). Description: Inhibition of human ERG expressed in HEK293 cells assessed as decrease in channel current at 30 uM after 3 mins at -80 mV holding potential by automated patch-clamp electrophysiology assay. The following applies: HEK293 cells that express hERG. A digest of the protocol: as §2

T2 sequence (Q12809 whole entry): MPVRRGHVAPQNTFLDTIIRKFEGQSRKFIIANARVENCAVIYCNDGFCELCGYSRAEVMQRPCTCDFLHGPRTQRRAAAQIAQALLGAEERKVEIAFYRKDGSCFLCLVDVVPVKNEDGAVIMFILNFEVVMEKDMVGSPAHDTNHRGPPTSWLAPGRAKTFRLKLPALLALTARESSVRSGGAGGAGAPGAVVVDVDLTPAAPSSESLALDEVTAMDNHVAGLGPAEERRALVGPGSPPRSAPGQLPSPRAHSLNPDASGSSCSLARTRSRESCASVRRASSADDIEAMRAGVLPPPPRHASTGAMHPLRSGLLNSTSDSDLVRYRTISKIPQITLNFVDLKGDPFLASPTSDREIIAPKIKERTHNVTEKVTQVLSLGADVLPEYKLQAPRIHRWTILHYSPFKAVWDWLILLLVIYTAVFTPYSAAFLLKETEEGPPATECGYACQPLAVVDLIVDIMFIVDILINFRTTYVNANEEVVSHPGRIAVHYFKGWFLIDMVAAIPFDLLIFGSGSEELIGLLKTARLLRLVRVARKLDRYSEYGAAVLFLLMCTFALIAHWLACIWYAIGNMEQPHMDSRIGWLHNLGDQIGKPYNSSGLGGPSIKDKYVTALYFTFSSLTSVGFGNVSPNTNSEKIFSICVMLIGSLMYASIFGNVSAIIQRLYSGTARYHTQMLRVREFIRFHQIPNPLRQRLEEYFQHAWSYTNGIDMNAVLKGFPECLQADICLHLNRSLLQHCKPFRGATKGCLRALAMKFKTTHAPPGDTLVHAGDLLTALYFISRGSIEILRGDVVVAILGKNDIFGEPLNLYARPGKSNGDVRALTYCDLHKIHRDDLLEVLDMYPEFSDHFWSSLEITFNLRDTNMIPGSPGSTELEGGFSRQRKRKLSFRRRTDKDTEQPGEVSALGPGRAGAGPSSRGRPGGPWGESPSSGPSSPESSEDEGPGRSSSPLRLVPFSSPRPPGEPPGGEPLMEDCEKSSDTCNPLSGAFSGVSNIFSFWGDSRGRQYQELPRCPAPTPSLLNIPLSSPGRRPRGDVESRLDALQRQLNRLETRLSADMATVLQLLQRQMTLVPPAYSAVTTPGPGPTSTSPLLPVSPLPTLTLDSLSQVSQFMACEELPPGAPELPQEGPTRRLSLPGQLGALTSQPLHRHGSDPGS

`CCC(=O)O[C@@H]1[C@@H]2[C@@H](OC(C)=O)[C@@]34CO[C@@](C)([C@H](OC(C)=O)[C@@]2(OC(C)=O)C[C@]1(C)O)[C@@H]3[C@@H]1[C@@H](C[C@]1(C)OC(C)=O)[C@@H](OC(=O)C(C)CC)C4=O` (stereo not given in full): the inhibition worked out at 11% in data set [1] and 24% in data set [2]. Further, at hERG (KCNH2) [3], the inhibition at 0.05 h, 3 µM stood at 8%. Besides, the inhibition at 0.05 h, 10 µM on hERG (KCNH2) [4] turned out to be 20%. Also, the inhibition at 0.05 h, 30 µM on hERG (KCNH2) [5] turned out to be 33%.
The matching figures for `CCC(C)C(=O)O[C@H]1C(=O)[C@@]23CO[C@@](C)([C@H](OC(C)=O)[C@@]4(OC(C)=O)C[C@](C)(O)[C@H](OC(=O)C(C)C)[C@@H]4[C@H]2OC(C)=O)[C@@H]3[C@@H]2[C@H]1C[C@]2(C)OC(C)=O` (stereo not given in full): 14%, 26%, 12%, 22% and 32%.
With `CCC(=O)O[C@@H]1[C@@H]2[C@@H](OC(C)=O)[C@@]34CO[C@@](C)([C@H](OC(C)=O)[C@@]2(OC(C)=O)C[C@H]1C)[C@@H]3[C@@H]1[C@@H](C[C@]1(C)OC(C)=O)[C@@H](OC(=O)C(C)C)C4=O`, the inhibition in data set [1] was found to be 30%; in data set [2] it was 70%. The inhibition at 0.05 h, 3 µM at hERG (KCNH2) [3] is 0%. Also, the inhibition at 0.05 h, 10 µM at hERG (KCNH2) [4] is 23%. Also, the inhibition at 0.05 h, 30 µM at hERG (KCNH2) [5] stood at 33%.
With `CC(=O)O[C@@H]1[C@H]2[C@@H](OC(=O)C(C)C)[C@@](C)(OC(=O)c3cccnc3)C[C@]2(OC(C)=O)[C@@H](OC(C)=O)[C@]2(C)OC[C@]13C(=O)[C@H](OC(=O)C(C)C)[C@@H]1C[C@](C)(OC(C)=O)[C@@H]1[C@@H]23`, the inhibition in data set [1] was determined as 8%; in data set [2] it was 57%. The inhibition at 0.05 h, 3 µM on hERG (KCNH2) [3] is 8%. The inhibition at 0.05 h, 10 µM on hERG (KCNH2) [4] was 19%. For the same molecule, the inhibition at 0.05 h, 30 µM at hERG (KCNH2) [5] came to 30%.
In the case of `CC(=O)OC1O[C@@]2(C)[C@H](OC(=O)c3ccccc3)[C@@]3(OC(C)=O)C[C@H](C)[C@H](OC(=O)C(C)C)[C@@H]3[C@@H](OC(C)=O)[C@@]13[C@H](OC(=O)c1cccnc1)C[C@H]1[C@@H]([C@@H]23)C1(C)C` (stereo not given in full), the inhibition in data set [1] was determined as 18%; in data set [2], 37%. The inhibition at 0.05 h, 3 µM at hERG (KCNH2) [3] turned out to be 48%. For the same molecule, at hERG (KCNH2) [4], the inhibition at 0.05 h, 10 µM came to 68%. Moreover, at hERG (KCNH2) [5], the inhibition at 0.05 h, 30 µM was 78%.
Turning to `CC(=O)O[C@@H]1[C@H]2[C@@H](OC(=O)C(C)C)[C@@](C)(OC(=O)c3ccccc3)C[C@]2(OC(C)=O)[C@@H](OC(C)=O)[C@]2(C)OC[C@]13C(=O)[C@H](OC(=O)C(C)C)[C@@H]1C[C@](C)(OC(C)=O)[C@@H]1[C@@H]23`, the inhibition in data set [1] amounted to 33%; in data set [2], 77%. Also, the inhibition at 0.05 h, 3 µM on hERG (KCNH2) [3] was 14%. Besides, the inhibition at 0.05 h, 10 µM on hERG (KCNH2) [4] amounted to 24%. On hERG (KCNH2) [5], the inhibition at 0.05 h, 30 µM was found to be 53%.
For the molecule `CCC(=O)O[C@@H]1[C@@H]2[C@@H](OC(C)=O)[C@@]34CO[C@@](C)([C@H](OC(C)=O)[C@@]2(OC(C)=O)C[C@]1(C)OC(=O)c1cccnc1)[C@@H]3[C@@H]1[C@@H](C[C@]1(C)OC(C)=O)[C@@H](OC(=O)C(C)C)C4=O`, the inhibition in data set [1] was determined as 35%; in data set [2], 65%. The inhibition at 0.05 h, 3 µM at hERG (KCNH2) [3] came to 11%. In addition, the inhibition at 0.05 h, 10 µM on hERG (KCNH2) [4] was 22%. The inhibition at 0.05 h, 30 µM at hERG (KCNH2) [5] came out at 42%.
For the molecule `CCC(=O)O[C@@H]1[C@@H]2[C@@H](OC(C)=O)[C@@]34CO[C@@](C)([C@H](OC(C)=O)[C@@]2(OC(C)=O)C[C@]1(C)OC(=O)c1ccccc1)[C@@H]3[C@@H]1[C@@H](C[C@]1(C)OC(C)=O)[C@@H](OC(=O)C(C)CC)C4=O` (stereo not given in full), the inhibition in data set [1] stood at 20%; in data set [2], 64%. Further, the inhibition at 0.05 h, 3 µM at hERG (KCNH2) [3] is 16%. The inhibition at 0.05 h, 10 µM on hERG (KCNH2) [4] came out at 31%. Also, the inhibition at 0.05 h, 30 µM at hERG (KCNH2) [5] stood at 52%.
In the same order, the values of `CCCCCC(=O)O[C@@H]1[C@@H]2[C@@H](O)[C@]34CC[C@H]5[C@@H]([C@H]3[C@@](C)(OC4)[C@H](OC(C)=O)[C@@]2(O)C[C@@H]1C)C5(C)C` are 30%, 69%, 19%, 40% and 55%.
In the case of `CC(=O)O[C@@H]1C[C@H]2[C@@H]([C@@H]3[C@]1(COC(=O)c1cccnc1)[C@H](OC(=O)c1ccccc1)[C@H]1[C@@H](OC(=O)C(C)C)[C@@H](C)C[C@]1(O)C(=O)[C@@]3(C)OC(C)=O)C2(C)C`, the inhibition in data set [1] was 28%; in data set [2], 48%. In addition, the inhibition at 0.05 h, 3 µM at hERG (KCNH2) [3] is 14%. Besides, the inhibition at 0.05 h, 10 µM at hERG (KCNH2) [4] is 29%. In addition, at hERG (KCNH2) [5], the inhibition at 0.05 h, 30 µM was determined as 53%.
Regarding `CC(=O)OC[C@@]12[C@H](OC(=O)c3ccccc3)[C@H]3[C@@H](OC(=O)C(C)C)[C@@H](C)C[C@]3(OC(C)=O)C(=O)[C@@]3(C)OC(C)(C)[C@@H](C=C[C@H]1OC(C)=O)[C@H]23`, the inhibition amounted to 26% in data set [1] and 61% in data set [2]. Further, at hERG (KCNH2) [3], the inhibition at 0.05 h, 3 µM turned out to be 13%. In addition, the inhibition at 0.05 h, 10 µM on hERG (KCNH2) [4] amounted to 24%. At hERG (KCNH2) [5], the inhibition at 0.05 h, 30 µM was determined as 43%.
Regarding `CCC(=O)O[C@@H]1[C@@H]2[C@@H](OC(C)=O)[C@@]34CO[C@@](C)([C@H](OC(C)=O)[C@@]2(O)C[C@@H]1C)[C@@H]3[C@@H]1[C@@H](C[C@]1(C)OC(C)=O)[C@@H](OC(=O)c1ccccc1)C4=O`, the inhibition in data set [1] is 19%; in data set [2], 54%. Further, the inhibition at 0.05 h, 3 µM at hERG (KCNH2) [3] is 12%. Also, at hERG (KCNH2) [4], the inhibition at 0.05 h, 10 µM turned out to be 21%. Besides, the inhibition at 0.05 h, 30 µM at hERG (KCNH2) [5] was determined as 45%.
As to `CC(=O)O[C@@H]1C=C[C@H]2[C@@H]3[C@]1(COC(=O)C(C)C)[C@H](OC(=O)c1ccccc1)[C@H]1[C@@H](OC(=O)C(C)C)[C@@H](C)C[C@]1(O)C(=O)[C@@]3(C)OC2(C)C`, the inhibition came to 21% in data set [1] and 54% in data set [2]. Also, the inhibition at 0.05 h, 3 µM on hERG (KCNH2) [3] came out at 20%. Moreover, the inhibition at 0.05 h, 10 µM on hERG (KCNH2) [4] was found to be 33%. Moreover, the inhibition at 0.05 h, 30 µM at hERG (KCNH2) [5] turned out to be 46%.
For `CCC(C)C(=O)O[C@H]1C(=O)[C@@]23CO[C@@](C)([C@H](OC(C)=O)[C@@]4(OC(C)=O)C[C@](C)(OC(=O)c5cccnc5)[C@H](OC(=O)C(C)C)[C@@H]4[C@H]2OC(C)=O)[C@@H]3[C@@H]2[C@H]1C[C@]2(C)OC(C)=O` (stereo not given in full), the inhibition was determined as 23% in data set [1] and 69% in data set [2]. Besides, the inhibition at 0.05 h, 3 µM at hERG (KCNH2) [3] was 20%. For the same molecule, the inhibition at 0.05 h, 10 µM at hERG (KCNH2) [4] came out at 54%. For the same molecule, the inhibition at 0.05 h, 30 µM on hERG (KCNH2) [5] came to 82%.
In the same order, the values of `CCC(C)C(=O)O[C@H]1C(=O)[C@@]23CO[C@@](C)([C@H](OC(C)=O)[C@@]4(OC(C)=O)C[C@](C)(OC(=O)c5ccccc5)[C@H](OC(=O)C(C)C)[C@@H]4[C@H]2OC(C)=O)[C@@H]3[C@@H]2[C@H]1C[C@]2(C)OC(C)=O` (stereo not given in full) are 26%, 70%, 14%, 30% and 40%.

The values are drawn from ChEMBL document CHEMBL3865819, “Myrsinane, Premyrsinane, and Cyclomyrsinane Diterpenes from Euphorbia falcata as Potassium Ion Channel Inhibitors with Selective G Protein-Activated Inwardly Rectifying Ion Channel (GIRK) Blocking Effects” (J Nat Prod, 2016).
